ChEMBL document CHEMBL1177718, “Phosphoramidate ProTides of 2'-C-methylguanosine as highly potent inhibitors of hepatitis C virus. Study of their in vitro and in vivo properties” (J Med Chem, 2010)

Legend:
[1] = Metabolic stability in rat liver S9 fraction assessed as compound remaining at 10 uM after 60 mins by HPLC analysis in absence of NADP; assay type: ADME, subcellular; details: read-out: Stability
Procedure, shortened: (§1)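 Rat liver or intestinal S9 at 1 mg/mL final in 50 mM potassium phosphate, with or without NADPH-regenerating system (final 1.3 mM NADP, 3.3 mM glucose-6-phosphate, 0.4 U/mL G6P dehydrogenase, 3.3 mM MgCl2). Preincubated 10 min at 37 °C with shaking, started with compound at 10 μM final. Samples taken at 0 and 60 min, quenched in cold acetonitrile, centrifuged, and parent disappearance measured by HPLC.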

[2] = Metabolic stability in human liver S9 fraction assessed as compound remaining at 10 uM after 60 mins by HPLC analysis in absence of NADP; assay type: ADME, subcellular; details: read-out: Stability
Procedure, shortened: (§2)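 Liver or intestinal S9 at final 1 mg/mL in 50 mM potassium phosphate, with or without NADPH-regenerating system (1.3 mM NADP, 3.3 mM glucose-6-phosphate, 0.4 U/mL G6PDH, 3.3 mM MgCl₂); 10 min preincubation at 37 °C; compound at final 10 μM; samples at start and 60 min quenched in cold acetonitrile, centrifuged, HPLC; % parent remaining.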

[3] = Metabolic stability in dog intestine S9 fraction assessed as compound remaining at 10 uM after 60 mins by HPLC analysis in absence of NADP; assay type: ADME, tissue-based, Canis lupus familiaris; details: read-out: Stability; procedure, shortened: as §2
[4] = Cytotoxicity against human HuH7 cells after 72 hrs by celltiter-glo assay; assay type: cell-based, Huh-7
Procedure, shortened: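 Replicon 1b Huh7 cells seeded 2 × 10⁴/well; after 24 h, 11 serial 2× dilutions from 100 μM (three repeats each) with no-compound control; 72 h at 37 °C, CO₂, log-phase growth; viability by CellTiter-Glo luminescence; CC₅₀ = concentration giving 50% signal.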

[5] = Metabolic stability in rat liver S9 fraction assessed as compound remaining at 10 uM after 60 mins by HPLC analysis in presence of NADP; assay type: ADME, subcellular; details: read-out: Stability; procedure, shortened: as §1
[6] = Metabolic stability in dog liver S9 fraction assessed as compound remaining at 10 uM after 60 mins by HPLC analysis in absence of NADP; assay type: ADME, subcellular, Canis lupus familiaris; details: read-out: Stability; procedure, shortened: as §2
[7] = Metabolic stability in dog intestine S9 fraction assessed as compound remaining at 10 uM after 60 mins by HPLC analysis in presence of NADP; assay type: ADME, tissue-based, Canis lupus familiaris; details: read-out: Stability; procedure, shortened: as §2
[8] = Metabolic stability in cynomolgus monkey liver S9 fraction assessed as compound remaining at 10 uM after 60 mins by HPLC analysis in presence of NADP; assay type: ADME, subcellular, Macaca fascicularis; details: read-out: Stability; procedure, shortened: as §2
[9] = Metabolic stability in dog liver S9 fraction assessed as compound remaining at 10 uM after 60 mins by HPLC analysis in presence of NADP; assay type: ADME, subcellular, Canis lupus familiaris; details: read-out: Stability; procedure, shortened: as §2
[10] = Metabolic stability in cynomolgus monkey intestine S9 fraction assessed as compound remaining at 10 uM after 60 mins by HPLC analysis in presence of NADP; assay type: ADME, tissue-based, Macaca fascicularis; details: read-out: Stability; procedure, shortened: as §2
[11] = Metabolic stability in mouse plasma assessed as compound remaining at 1 ug/ml after 30 mins; assay type: ADME, cell-free; details: read-out: Stability
[12] = Metabolic stability in cynomolgus monkey intestine S9 fraction assessed as compound remaining at 10 uM after 60 mins by HPLC analysis in absence of NADP; assay type: ADME, tissue-based, Macaca fascicularis; details: read-out: Stability; procedure, shortened: as §2
[13] = Metabolic stability in human intestine S9 fraction assessed as compound remaining at 10 uM after 60 mins by HPLC analysis in presence of NADP; assay type: ADME, tissue-based; details: read-out: Stability; procedure, shortened: as §2
[14] = Metabolic stability in rat intestine S9 fraction assessed as compound remaining at 10 uM after 60 mins by HPLC analysis in absence of NADP; assay type: ADME, tissue-based; details: read-out: Stability; procedure, shortened: as §1
[15] = Metabolic stability in human intestine S9 fraction assessed as compound remaining at 10 uM after 60 mins by HPLC analysis in absence of NADP; assay type: ADME, tissue-based; details: read-out: Stability; procedure, shortened: as §2
[16] = Metabolic stability in rat intestine S9 fraction assessed as compound remaining at 10 uM after 60 mins by HPLC analysis in presence of NADP; assay type: ADME, tissue-based; details: read-out: Stability; procedure, shortened: as §1
[17] = Metabolic stability in human liver S9 fraction assessed as compound remaining at 10 uM after 60 mins by HPLC analysis in presence of NADP; assay type: ADME, subcellular; details: read-out: Stability; procedure, shortened: as §2
Hepatitis C virus = test: Antiviral activity against HCV1b infected in human HuH7 cells assessed as inhibition of viral replication after 48 hrs by luciferase reporter gene assay; assay type: functional, organism-based, Hepacivirus hominis; details: genotype 1b, Huh-7, 48 h
Procedure, shortened: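 Huh7 cells carrying genotype 1b bicistronic subgenomic replicon, seeded 2 × 10⁴/well without G-418; compounds added 18-24 h later, 48 h exposure; 3× or 4× serial dilutions over 0.0001-10 μM in triplicate/quadruplicate; Renilla luciferase read-out versus untreated cells; EC₅₀ by four-parameter sigmoidal nonlinear regression; at least three independent assays.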

[18] = Metabolic stability in cynomolgus monkey liver S9 fraction assessed as compound remaining at 10 uM after 60 mins by HPLC analysis in absence of NADP; assay type: ADME, subcellular, Macaca fascicularis; details: read-out: Stability; procedure, shortened: as §2
Liver [19] = test: AUC (0 to 6 hrs) in ICR mouse liver at 50 mg/kg, po by LC-MS/MS analysis; assay type: ADME, organism-based; design: time < 6 hr, dose 50 mg/kg, route oral; details: in vivo
[20] = Metabolic stability in dog plasma assessed as compound remaining at 1 ug/ml after 30 mins; assay type: ADME, cell-free, Canis lupus familiaris; details: read-out: Stability
Procedure, shortened: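 Duplicate incubations; compound at final 1 μg/mL in plasma preincubated and kept at […]; samples taken at 30 or 240 min, quenched with ice-cold acetonitrile, centrifuged, supernatant diluted with water; parent quantified by LC-MS/MS (Polar-RP column, formic acid water/acetonitrile gradient, positive ion mode); % remaining reported.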

[21] = Cmax in ICR mouse plasma at 50 mg/kg, po by LC-MS/MS analysis; assay type: ADME, organism-based; design: dose 50 mg/kg, route oral
Plasma = test: Dose normalized AUC in ICR mouse plasma at 50 mg/kg, po by LC-MS/MS analysis; assay type: ADME, organism-based; design: dose 50 mg/kg, route oral; details: in vivo
Homo sapiens = species: Homo sapiens; test: Metabolic stability in human plasma assessed as compound remaining at 1 ug/ml after 30 mins
Liver [22] = test: Dose normalized AUC in ICR mouse liver at 50 mg/kg, po by LC-MS/MS analysis; assay type: ADME, organism-based; design: dose 50 mg/kg, route oral; details: in vivo
[23] = Metabolic stability in cynomolgus monkey liver S9 fraction assessed as compound remaining at 10 uM after 30 mins by HPLC analysis in presence of NADP; assay type: ADME, subcellular, Macaca fascicularis; details: read-out: Stability
[24] = Metabolic stability in mouse plasma assessed as compound remaining at 1 ug/ml after 4 hrs; assay type: ADME, cell-free; details: read-out: Stability
[25] = Metabolic stability in cynomolgus monkey intestine S9 fraction assessed as compound remaining at 10 uM after 30 mins by HPLC analysis in presence of NADP; assay type: ADME, tissue-based, Macaca fascicularis; details: read-out: Stability
[26] = Metabolic stability in cynomolgus monkey liver S9 fraction assessed as compound remaining at 10 uM after 30 mins by HPLC analysis in absence of NADP; assay type: ADME, subcellular, Macaca fascicularis; details: read-out: Stability
[27] = Metabolic stability in cynomolgus monkey intestine S9 fraction assessed as compound remaining at 10 uM after 30 mins by HPLC analysis in absence of NADP; assay type: ADME, tissue-based, Macaca fascicularis; details: read-out: Stability

Row | SMILES | remaining at 1 h, 10 µM [1] [%] | remaining at 1 h, 10 µM [2] [%] | remaining at 1 h, 10 µM [3] [%] | CC50 at 72 h [4] [nM] | remaining at 1 h, 10 µM [5] [%] | remaining at 1 h, 10 µM [6] [%] | remaining at 1 h, 10 µM [7] [%] | remaining at 1 h, 10 µM [9] [%] | remaining at 0.5 h, 1 ug/ml [11] [%] | remaining at 1 h, 10 µM [13] [%] | remaining at 1 h, 10 µM [14] [%] | remaining at 1 h, 10 µM [15] [%] | remaining at 1 h, 10 µM [16] [%] | remaining at 1 h, 10 µM [17] [%] | EC50 (Hepatitis C virus) [nM] | AUC (Liver [19]) [ng·h/g] | Cmax [21] [ng/mL] | AUC (Plasma) [ng·h/mL] | AUC (Liver [22]) [ng·h/g] | also measured
1 | CC(C)OC(=O)[C@H](C)NP(=O)(OC[C@H]1O[C@@H](n2cnc3c(=O)[nH]c(N)nc32)[C@](C)(O)[C@@H]1O)Oc1cccc2ccccc12 (some centres not stated) | 28 | 41 | 68 | > 100000 | 25 | 91 | 66 | 81 | 14 | 65 | 76 | 85 | 77 | 27 | 170 |  |  |  |  | remaining at 1 h, 10 µM [8]: 0%; remaining at 1 h, 10 µM [10]: 48%; remaining at 1 h, 10 µM [12]: 87%; remaining at 1 h, 10 µM [18]: 86%
2 | CC(C)[C@H](NP(=O)(OC[C@H]1O[C@@H](n2cnc3c(=O)[nH]c(N)nc32)[C@](C)(O)[C@@H]1O)Oc1cccc2ccccc12)C(=O)OCc1ccc(Cl)cc1 (some centres not stated) |  |  |  |  |  |  |  |  | 94 |  |  |  |  |  | 620 | 920 | 339 | 88 | 18 | remaining at 0.5 h, 1 ug/ml [20]: 89%; remaining at 0.5 h, 1 ug/ml (Homo sapiens): 95%
3 | COC(=O)[C@H](C)NP(=O)(OC[C@H]1O[C@@H](n2cnc3c(=O)[nH]c(N)nc32)[C@](C)(O)[C@@H]1O)Oc1cccc2ccccc12 (some centres not stated) |  | 40 | 54 | > 50000 |  | 85 | 50 | 67 | 1.7 | 60 |  | 63 |  | 20 | 210 |  |  |  |  | 
4 | CC(C)[C@H](NP(=O)(OC[C@H]1O[C@@H](n2cnc3c(=O)[nH]c(N)nc32)[C@](C)(O)[C@@H]1O)Oc1cccc2ccccc12)C(=O)OCc1ccccc1 (some centres not stated) | 62 | 78 | 72 | > 100000 | 8 | 75 | 56 | 56 | 89 | 24 | 81 | 70 | 65 | 0 | 760 | 1940 | 504 | 40 | 97 | remaining at 0.5 h, 10 µM [23]: 0%; remaining at 4 h, 1 ug/ml [24]: 66%; remaining at 0.5 h, 10 µM [25]: 25%; remaining at 0.5 h, 10 µM [26]: 77%; remaining at 0.5 h, 10 µM [27]: 77%
